Read-outs that look alike come from different tables or passages of the source.
Legend:
[1] = system: non-tumor cord blood (CD34+) cells; test: CellTiter-Glo luminescent cell viability assay; format: cell-based; conditions: 24 h; for IC50: read-out: IC50 (50% inhibition of cellular proliferation), CD34+ non-tumour control cells, 24 h treatment; for The lowest dose of polyphenols at which there was a significant inhibition of cell proliferation compared to the vehicle control: CD34+ non-tumour control cells, doses 0, 2, 10, 50, 250, 500 µM, p<0.05
Procedure, shortened: (§1)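 Cells grown in RPMI 1640 with 10% FBS, 1.5 mM L-glutamine and penicillin/streptomycin at 37 °C, 5% CO2. Seeded at 2.5 x 10³ cells/well and exposed 24 h to ethanol-dissolved test compound (0, 2, 10, 50, 250, 500 µM) with 0.1% ethanol vehicle. ATP luminescence normalized to vehicle (100%). IC50 taken from linear regression. Lowest significant dose set by one-way ANOVA/Tukey, p<0.05. Triplicates, three independent experiments.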

KG1a = test: Cell cycle analysis, propidium iodide flow cytometry; format: cell-based, human; conditions: IC50 dose, 24 h
Procedure, shortened: (§2)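 Seeded at 0.5 x 10^6 cells per well in 12-well plates and treated 24 h at the IC50 concentration of each test compound from CellTiter-Glo. Cells were pelleted (400 g, 5 min), PBS-washed and fixed in 80% ethanol overnight at -20 °C. Staining used 50 µg/mL PI plus RNase overnight at 4 °C.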

all leukemia cell lines [2] = test: CellTiter-Glo assay, summary over the leukemia panel; format: cell-based, human; conditions: Homo sapiens, 24 h, read-out: IC50 values (range over leukemia cell lines)
Procedure, shortened: (§3)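 Cells plated at 2.5 x 10^3 per well in complete RPMI 1640 (10% FBS, 37 °C, 5% CO2). Test compounds dissolved in ethanol and dosed at 2–500 µM for 24 h; vehicle control was 0.1% (v/v) ethanol. Viability was read as ATP luminescence, normalised to vehicle (100%). IC50 was taken from linear regression of each curve. Triplicates, three independent experiments.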

JURKAT [3] = test: Hoechst 33342 nuclear morphological analysis of apoptosis; format: cell-based; conditions: Homo sapiens, 24 h, read-out: AP50 (50% induction of apoptosis), Hoechst 33342 staining (Hoe)
Procedure, shortened: (§4)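 Seeded at 0.5 x 10⁶ cells/well in 12-well plates and treated 24 h. Cells were pelleted (400 g, 5 min, 4 °C), washed in PBS, fixed in 4% paraformaldehyde, cytospun, air-dried, then stained with 10 μg/ml Hoechst 33342 for 10 min in the dark. Fluorescence microscopy: 200 cells counted, scored by condensed/intense nuclei, shrinkage, blebbing and apoptotic bodies. % apoptotic nuclei calculated. AP50 = concentration giving 50% apoptotic cells.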

THP-1 [4] = test: Cell cycle analysis, propidium iodide flow cytometry; format: cell-based, human; conditions: THP-1, IC50 dose, 24 h
Procedure, shortened: as §2

JURKAT [5] = test: NucView caspase 3 activity assay by flow cytometry; format: cell-based, human; conditions: 24 h; for EC50: Homo sapiens, Jurkat, read-out: AP50 (50% induction of apoptosis), Caspase 3 activity assay (C3); for The lowest dose of polyphenols at which there was a significant induction of apoptosis compared to the vehicle control: JURKAT, caspase 3 activity, p<0.05
Procedure, shortened: (§5)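 Seeded at 0.5 x 10⁶ cells/well and treated 24 h, with series of 0–50 or 0–250 µM depending on compound. Normalized to vehicle (0% apoptosis). Mean ± STD, three independent experiments in triplicate. One-way ANOVA/Tukey, p<0.05. AP50 = concentration giving 50% apoptotic cells.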

K562 = test: Hoechst 33342 nuclear morphological analysis of apoptosis; format: cell-based; conditions: Homo sapiens, K562, 24 h, read-out: AP50 (50% induction of apoptosis), Hoechst 33342 staining (Hoe)
Procedure, shortened: as §4

lymphoid cell lines [6] = test: Apoptosis; format: cell-based; conditions: Homo sapiens
[7] = system: lung (A549) and leukemia (HL-60) cell lines; conditions: 24 h; cited from earlier work
U937 [8] = test: NucView caspase 3 activity assay by flow cytometry; format: cell-based, human; conditions: for EC50: Homo sapiens, U-937, 24 h, read-out: AP50 (50% induction of apoptosis), Caspase 3 activity assay (C3); for The lowest dose of polyphenols at which there was a significant induction of apoptosis compared to the vehicle control: U937, caspase 3 activity, 24 h, p<0.05
Procedure, shortened: as §5

[9] = system: lung cancer cell lines (A549 and CH27); conditions: 24 h; cited from earlier work
JURKAT [10] = test: Cell cycle analysis, propidium iodide flow cytometry; format: cell-based, human; conditions: IC50 dose, 24 h, p<0.05
Procedure, shortened: as §2

THP-1 [11] = test: NucView caspase 3 activity assay by flow cytometry; format: cell-based, human; conditions: for EC50: Homo sapiens, THP-1, 24 h, read-out: AP50 (50% induction of apoptosis), Caspase 3 activity assay (C3); for The lowest dose of polyphenols at which there was a significant induction of apoptosis compared to the vehicle control: THP-1, caspase 3 activity, 24 h, p<0.05
Procedure, shortened: as §5

U937 [12] = test: Hoechst 33342 nuclear morphological analysis of apoptosis; format: cell-based; conditions: Homo sapiens, U-937, 24 h, read-out: AP50 (50% induction of apoptosis), Hoechst 33342 staining (Hoe)
Procedure, shortened: as §4

HL60 = test: NucView caspase 3 activity assay by flow cytometry; format: cell-based, human; conditions: for The lowest dose of polyphenols at which there was a significant induction of apoptosis compared to the vehicle control: HL60, caspase 3 activity, 24 h, p<0.05; for EC50: Homo sapiens, HL-60, 24 h, read-out: AP50 (50% induction of apoptosis), Caspase 3 activity assay (C3)
Procedure, shortened: as §5

THP-1 [13] = test: CellTiter-Glo luminescent cell viability assay; format: cell-based, human; conditions: THP-1, 24 h, doses 0, 2, 10, 50, 250, 500 µM, p<0.05
Procedure, shortened: as §1

THP-1 [14] = test: Hoechst 33342 nuclear morphological analysis of apoptosis; format: cell-based; conditions: Homo sapiens, THP-1, 24 h, read-out: AP50 (50% induction of apoptosis), Hoechst 33342 staining (Hoe)
Procedure, shortened: as §4

myeloid cell lines [15] = test: CellTiter-Glo assay, summary over myeloid lines; format: cell-based; conditions: Homo sapiens, 24 h, read-out: IC50 (range in myeloid cell lines)
Procedure, shortened: as §3

all leukemia cell lines [16] = test: Apoptosis; format: cell-based, human; conditions: Homo sapiens, 24 h, read-out: AP50 values (range over leukemia cell lines)
[17] = system: human cervical cancer cells (HeLa); conditions: cited from earlier work
lymphoid cell lines [18] = test: CellTiter-Glo assay, summary over lymphoid lines; format: cell-based; conditions: Homo sapiens, 24 h, read-out: IC50 (range in lymphoid cell lines)
Procedure, shortened: as §3

myeloid cell lines [19] = test: Apoptosis; format: cell-based; conditions: Homo sapiens, 24 h, read-out: AP50 values (range in myeloid cell lines)
[20] = system: colorectal cancer cells (SW480, HT-29 and Caco-2); conditions: SW480, HT-29 and Caco-2, 24 h treatments; cited from earlier work

Row | IC50 (all leukemia cell lines [2]) | EC50 (JURKAT [3]) | EC50 (JURKAT [5]) | EC50 (K562) | EC50 (U937 [8]) | EC50 (THP-1 [11]) | EC50 (U937 [12]) | EC50 (HL60) | EC50 (THP-1 [14]) | SMILES | IC50 [1] | The lowest dose of polyphenols at which there was a significant inhibition of cell proliferation compared to the vehicle control [1] | The lowest dose of polyphenols at which there was a significant induction of apoptosis compared to the vehicle control (JURKAT [5]) | The lowest dose of polyphenols at which there was a significant induction of apoptosis compared to the vehicle control (U937 [8]) | Phase of cell cycle accumulation (JURKAT [10]) | The lowest dose of polyphenols at which there was a significant induction of apoptosis compared to the vehicle control (THP-1 [11]) | The lowest dose of polyphenols at which there was a significant induction of apoptosis compared to the vehicle control (HL60) | The lowest dose of polyphenols at which there was a significant inhibition of cell proliferation compared to the vehicle control (THP-1 [13]) | other results
1 | 109 to 500 µM | 310 µM | 250 µM | 460 µM | 200 µM | > 500 µM | 225 µM | 40 µM | > 500 µM | C(=C\c1ccccc1)/c1ccccc1 [Trans-Stilbene, Trans-stilbene] | 500 µM | 250 µM | 50 µM | 50 µM | S-phase | 250 µM | 50 µM | 250 µM | Percentage of cells in G2/M phase of cell cycle (significant accumulation) (KG1a; vehicle control G2/M = 18.7%): G2/M =23.7%; Percentage of cells in G0/G1 phase of cell cycle (significant accumulation) (THP-1 [4]; vehicle control G0/G1 = 42.3%): G0/G1 =53%; EC50 (lymphoid cell lines [6]; read-out: AP50 values in three lymphoid cell lines): 40 to 460 µM; IC50 [7]: 6.25 µM; IC50 [9]: 25 to 98 µM
2 | 100 to 500 µM | 90 µM | 35 µM | 190 µM | 45 µM | 110 µM | 130 µM | 84 µM | 220 µM | O=c1cc(-c2ccc(O)cc2)oc2cc(O)cc(O)c12 [Apigenin] | > 500 µM | 500 µM | 50 µM | 50 µM | S-phase | 10 µM | 50 µM | 10 µM | Percentage of cells in S phase of cell cycle (significant accumulation) (KG1a; vehicle control S = 34.6%): S = 50%; Percentage of cells in G2/M phase of cell cycle (significant accumulation) (THP-1 [4]; vehicle control G2/M = 26.4%): G2/M =32%; IC50 (myeloid cell lines [15]): 100 to 500 µM; EC50 (lymphoid cell lines [6]; 24 h, read-out: AP50 values (range in lymphoid cell lines)): 35 to 130 µM; EC50 (all leukemia cell lines [16]): 35 to 150 µM; IC50 [17]: 36 µM; IC50 (lymphoid cell lines [18]): 140 to 195 µM; EC50 (myeloid cell lines [19]): 84 to 235 µM; IC50 [20]: 70 µM

From paper PMC3873039 (Anti-Cancer Agents in Medicinal Chemistry, 2013)
